Results pooled from the literature.
Compare with care: the assays were run in different laboratories.
PIK3CA I800L: Phosphatidylinositol 4,5-bisphosphate 3-kinase catalytic subunit alpha isoform (PIK3CA, Homo sapiens, UniProt P42336, I800L)
PIK3CA E545K: Phosphatidylinositol 4,5-bisphosphate 3-kinase catalytic subunit alpha isoform (PIK3CA, Homo sapiens, UniProt P42336, E545K)
PIK3CA: Phosphatidylinositol 4,5-bisphosphate 3-kinase catalytic subunit alpha isoform (PIK3CA, Homo sapiens, UniProt P42336)
PIK3CA C420R: Phosphatidylinositol 4,5-bisphosphate 3-kinase catalytic subunit alpha isoform (PIK3CA, Homo sapiens, UniProt P42336, C420R)
PIK3CA E542K: Phosphatidylinositol 4,5-bisphosphate 3-kinase catalytic subunit alpha isoform (PIK3CA, Homo sapiens, UniProt P42336, E542K)
PIK3CA H1047L: Phosphatidylinositol 4,5-bisphosphate 3-kinase catalytic subunit alpha isoform (PIK3CA, Homo sapiens, UniProt P42336, H1047L)
PIK3CA H1047Y: Phosphatidylinositol 4,5-bisphosphate 3-kinase catalytic subunit alpha isoform (PIK3CA, Homo sapiens, UniProt P42336, H1047Y)
PIK3CA E545A: Phosphatidylinositol 4,5-bisphosphate 3-kinase catalytic subunit alpha isoform (PIK3CA, Homo sapiens, UniProt P42336, E545A)
PIK3CA M1043I: Phosphatidylinositol 4,5-bisphosphate 3-kinase catalytic subunit alpha isoform (PIK3CA, Homo sapiens, UniProt P42336, M1043I)
PIK3CA Q546K: Phosphatidylinositol 4,5-bisphosphate 3-kinase catalytic subunit alpha isoform (PIK3CA, Homo sapiens, UniProt P42336, Q546K)

SMILES	target	assay	conditions	remaining binding [%]
COc1cnc(Nc2cccc(S(N)(=O)=O)c2)nc1N1CCN(c2ccccc2)C(=O)C1	PIK3CA I800L	binding, competition with immobilised ligand	1 µM	59
O=C(c1ccc(Nc2ncc(Cl)c(-c3ccc(Cl)s3)n2)cc1)N1CCC(N2CCCC2)CC1	PIK3CA E545K	binding, competition with immobilised ligand	1 µM	70
O=C(NCC1CCOCC1)c1n[nH]cc1NC(=O)c1c(F)cccc1F	PIK3CA	binding, competition with immobilised ligand	1 µM	100
C=CC(=O)N1CCC(C(=O)NCC(=O)N2CCN(c3nc(-c4cnc(N)nc4C(F)F)nc(N4CCOCC4)n3)CC2)CC1	PIK3CA	binding, competition with immobilised ligand	1 µM	0.4
COc1cc(-c2cn(C3CCc4ccccc4N(CC(F)(F)F)C3=O)nn2)ccc1-n1ccc(C)n1 (stereo not drawn)	PIK3CA I800L	cell-free assay, competition with immobilised ligand	1 µM	76
CNC(=O)[C@@H]1CC[C@@H](n2c(-c3ccc4cnccc4c3)nc3ccc(C(=O)NCc4cccc(C(N)=O)c4)cc32)C1	PIK3CA I800L	binding, competition with immobilised ligand	1 µM	85
CCN1CCN(Cc2ccc(C(=O)Nc3ccc(C)c(Oc4ccc5c(c4)CC(=O)N5)c3)cc2C(F)(F)F)CC1	PIK3CA C420R	binding, competition with immobilised ligand	1 µM	100
C[C@@H](c1ccc(-n2cnc3c(N)ncnc32)cc1)N1CCc2nn(C)c(Cc3ccccc3)c2C1=O	PIK3CA E542K	binding, competition with immobilised ligand	0.1 µM	83
C[C@@H]1CN(c2cc(-c3n[nH]c4ccc(OC5(C)CC5)cc34)ncn2)C[C@H](C)O1	PIK3CA H1047L	cell-free assay, competition with immobilised ligand	0.1 µM	87
O=C(c1ccc(Nc2nccc(-c3cc4ccccc4s3)n2)cc1)N1CCC(N2CCCC2)CC1	PIK3CA H1047Y	binding, competition with immobilised ligand	1 µM	61
CN(C)c1ncc(F)c(-c2cnn3ncccc23)n1	PIK3CA I800L	binding	1 µM	46
CCCOc1ccc([C@H]2[C@H](C(=O)O)[C@@H](c3ccc4c(c3)OCO4)CN2CC(=O)Nc2c(CC)cccc2CC)cc1	PIK3CA E545A	cell-free assay, competition with immobilised ligand	1 µM	92
CN1CCN(c2ccc(Nc3nccc(-c4cccc([N+](=O)[O-])c4)n3)cc2C(F)(F)F)CC1	PIK3CA M1043I	binding	10 µM	35
O=C(NCCCN1CCOCC1)c1ccc(Nc2ncc(Cl)c(-c3ccc(Cl)s3)n2)cc1	PIK3CA I800L	binding, competition with immobilised ligand	1 µM	85
Nc1ncc2c(n1)-c1c([nH]c3ccc(C#CC4CC4)cc13)CCCC2	PIK3CA C420R	binding, competition with immobilised ligand	1 µM	86
F[C@@H]1CCN(c2nccc(-c3cnn4ncccc34)n2)C1	PIK3CA E545K	binding	1 µM	100
COCCOc1nc(-c2ccc(Cl)nc2)nc2c1CN(C(=O)c1ncn3ccccc13)CC2	PIK3CA E545A	cell-free assay, competition with immobilised ligand	0.1 µM	100
CN1CCN(c2ccc(Nc3nccc(-c4ccccc4)n3)cc2C(F)(F)F)CC1	PIK3CA I800L	binding	10 µM	56

SMILES	target	assay	conditions	remaining binding [%]
COc1cc(-c2cn(C3CCc4c(F)cccc4N(CC(F)(F)F)C3=O)nn2)ccc1-n1cnc(C)c1 (stereo not drawn)	PIK3CA E545K	cell-free assay, competition with immobilised ligand	1 µM	70
c1cncc(-c2cccc(Nc3nccc(NC4CCCCC4)n3)c2)c1	PIK3CA E542K	binding, competition with immobilised ligand	10 µM	88
Cc1cnc(Nc2ccc(C(=O)N3CCC(N4CCCC4)CC3)cc2)nc1-c1cc2ccccc2s1	PIK3CA C420R	binding, competition with immobilised ligand	1 µM	83
CC1CCCN1c1nccc(-c2cnn3ncccc23)n1 (stereo not drawn)	PIK3CA E542K	binding	1 µM	43
COc1cnc(Nc2cccc(S(N)(=O)=O)c2)nc1N1CCN(c2ccccc2)CC1	PIK3CA Q546K	binding, competition with immobilised ligand	1 µM	70
CN(C)c1nccc(-c2cnc3ncccn23)n1	PIK3CA M1043I	binding	1 µM	84
O=C(c1ccc(Nc2ncc(Cl)c(-c3cc4ccccc4s3)n2)cc1)N1CCC(N2CCCC2)CC1	PIK3CA H1047L	binding, competition with immobilised ligand	1 µM	80
COc1ncc2cc3ccccc3nc2c1C#N	PIK3CA E545K	cell-free assay, competition with immobilised ligand	5 µM	100
O=C(Nc1c[nH]nc1C(=O)NC1CCNCC1)c1cc(F)cc(F)c1	PIK3CA Q546K	binding, competition with immobilised ligand	1 µM	100
O=C1CCc2cc(Nc3cc(OC4CCOCC4)c([N+](=O)[O-])cc3Cl)ccc2N1	PIK3CA C420R	cell-free assay, competition with immobilised ligand	1 µM	97
N[C@@H]1CCN(c2nccc(-c3cnn4ncccc34)n2)C1	PIK3CA E545K	binding	1 µM	100
CN1CC[C@H](c2c(O)cc(O)c3c(=O)cc(-c4ccccc4Cl)oc23)[C@H](O)C1	PIK3CA	cell-free assay, competition with immobilised ligand	0.1 µM	100
CN(c1nccc(-c2cnn3ncccc23)n1)C1CC1	PIK3CA M1043I	binding	1 µM	100
c1ccc(N2CCN(Cc3nc4ccccc4[nH]3)CC2)nc1	PIK3CA	cell-free assay, competition with immobilised ligand	1 µM	100
O=C(NCCCN1CCOCC1)c1ccc(Nc2nccc(-c3cc4ccccc4s3)n2)cc1	PIK3CA C420R	binding, competition with immobilised ligand	1 µM	89
Cc1ccc(NC(=O)c2ccc(CN3CCN(C)CC3)cc2)cc1Nc1nccc(-c2cccnc2)n1	PIK3CA	cell-free assay, competition with immobilised ligand	0.1 µM	100
Cc1c(C(=O)O)cc(-c2ccc(C3CCNCC3)cc2)c2ccc(-c3ccc(C(F)(F)F)cc3)cc12	PIK3CA H1047Y	cell-free assay, competition with immobilised ligand	1 µM	100
C[C@@H]1CCN(c2nccc(-c3cnn4ncccc34)n2)C1	PIK3CA H1047Y	binding	1 µM	93
